# Screening results: PubChem, Johns Hopkins Ion Channel Center
# Sampled rows, rich in hits. Any-hit rate of the full collection: about 3.8%.
# hERG rescue: hERG rescue from dofetilide block, primary screen, cell-based, CHO-hERG, FluxOR thallium flux, dofetilide IC70. dofetilide IC70 present. activation (rescue from dofetilide block), less the hit threshold, % at 10 µM. actives 0.51% (n = 310,000). Voltage-gated inwardly rectifying potassium channel KCNH2 (Homo sapiens), Q12809;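 active = activation above the mean of controls blocked by dofetilide plus 5 SD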;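 note: thallium influx through hERG after potassium depolarization seen as dye fluorescence rise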
# Kir21 block: inhibitors of mouse Kir2.1 inward-rectifier potassium channel; Inward rectifier potassium channel 2 (Mus musculus), P35561; HEK293-Kir2.1, FluxOR thallium flux fluorescence; hits give low values; B-score at 10 µM; actives 0.85% (n = 310,000); AID 1672, 2009;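 active = fluorescence ratio B-score at or below minus 3 SD of library scores, with starting-brightness B-score within 2 SD, cut at about -4.2 in these data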;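 note: channel flux triggered by added potassium and thallium sulfate stimulus; B-score of peak minus minimum fluorescence over baseline after thallium stimulus; more negative B-score means stronger Kir2.1 block with less thallium influx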
# KCNQ1 act: potentiators or activators of KCNQ1 channel, primary screen, cell-based, thallium flux, high-throughput; CHO-K1 KCNQ1, thallium flux FluxOR fluorescence; hits give high values; Potassium voltage-gated channel subfamily KQT member 1 (Homo sapiens), P51787; actives 0.35% (n = 310,000); B-score at 10 µM;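 active = fluorescence ratio B-score, a plate-corrected score, at least three library SD, with initial intensity B-score within 5 SD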
# Target sequence (P51787 whole entry, looked up): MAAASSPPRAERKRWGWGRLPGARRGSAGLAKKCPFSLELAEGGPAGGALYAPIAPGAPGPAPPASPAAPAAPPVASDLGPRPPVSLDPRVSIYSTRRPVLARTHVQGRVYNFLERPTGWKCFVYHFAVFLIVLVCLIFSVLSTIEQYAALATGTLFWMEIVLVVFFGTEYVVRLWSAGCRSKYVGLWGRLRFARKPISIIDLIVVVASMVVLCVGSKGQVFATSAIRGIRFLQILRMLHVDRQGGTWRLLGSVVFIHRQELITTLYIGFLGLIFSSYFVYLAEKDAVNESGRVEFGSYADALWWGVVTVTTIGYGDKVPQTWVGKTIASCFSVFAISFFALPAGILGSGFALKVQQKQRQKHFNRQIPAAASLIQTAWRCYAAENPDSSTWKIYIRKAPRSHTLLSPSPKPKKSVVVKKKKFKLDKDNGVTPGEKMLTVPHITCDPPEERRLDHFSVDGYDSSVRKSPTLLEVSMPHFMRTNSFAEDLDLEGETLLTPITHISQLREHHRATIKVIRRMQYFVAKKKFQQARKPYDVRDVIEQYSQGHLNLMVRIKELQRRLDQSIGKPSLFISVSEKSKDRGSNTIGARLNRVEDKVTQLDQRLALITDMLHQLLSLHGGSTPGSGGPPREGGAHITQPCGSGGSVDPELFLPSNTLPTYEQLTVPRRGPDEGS
#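 Assay system: CHO-K1 cells stably expressing KCNQ1; Medium: assay buffer with matched DMSO; Also added: K+/Tl+ depolarizing stimulus; Dosing: single dose; Timing: dye 90 min, compound 20 min, room temperature; Measured by: kinetic FluxOR thallium fluorescence, 10-s 1-Hz baseline, 110-s post-stimulus read; Read-out: peak-minus-minimum fluorescence over initial fluorescence, negative-control normalized, B-scored.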
# KCNQ1 block: inhibitors of human KCNQ1 channel, primary screen, cell-based, thallium flux, high-throughput; CHO-K1 KCNQ1, FluxOR thallium flux fluorescence; hits give high values; B-score at 10 µM; actives 1.3% (n = 310,000); AID 2642, 2010;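 active = compounds whose thallium flux B-score, printed positive for inhibition, exceeds three library SD while starting fluorescence stays within three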;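 note: channel opened by potassium depolarization with thallium stimulus after 20 min compound exposure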
# KCNK9 inh: KCNK9 potassium channel inhibitors, primary screen, HEK293 cells, thallium flux | Potassium channel subfamily K member 9 (Homo sapiens), Q9NPC2 | FluxOR thallium flux fluorescence; hits give low values | B-score at 10 µM | actives 1.2% (n = 310,000);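 active = ratio B-score over 3 SD below the library mean, with starting fluorescence within 5 SD of its mean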;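 note: negative B-score means less thallium flux so channel inhibition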
# KCNK3 block: human KCNK3 channel inhibitors, primary screen, CHO cells, FluxOR thallium flux, B-score; B-score at 10 µM; AID 602410, 2012; actives 0.84% (n = 340,000); FluxOR fluorescence; hits give low values;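 active = B-score under library mean minus 4 SD, starting fluorescence ratio at most library mean plus 5 SD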;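 note: more negative B-score means stronger inhibition of thallium flux through KCNK3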
# Numbers stand for hits; n = inactive; x = no result shown.
SMILES,hERG rescue,Kir21 block,KCNQ1 act,KCNQ1 block,KCNK9 inh,KCNK3 block
CC1CCCN(c2nc3ccccc3nc2C(C#N)S(=O)(=O)c2cccs2)C1 (stereo not drawn),n,n,n,n,n,n
CN(C)CCCN(C(=O)CCc1ccccc1)c1nc2ccc(F)cc2s1,n,-4.9,n,n,n,n
Cc1ccc(C)n1-c1ccc(C(=O)N2CCC(C(N)=O)CC2)cc1,7.2,n,n,n,n,n
O=C(N/N=C/c1coc2ccccc2c1=O)c1cc(Br)c(O)c(Br)c1,n,n,n,8,n,n
CC1(C)C2CC=C(/C=N/NC(=O)c3ccccc3Br)C1C2 (stereo not drawn),n,n,n,n,n,n
CC(C)c1ccc(NC(=S)N(C)CCc2ccccn2)cc1,29,n,n,n,n,n
COc1cccc(-n2nc(C(=O)O)c3ccccc3c2=O)c1,6.5,n,n,n,n,n
Cc1ccc(Cl)cc1NC(=S)N(Cc1cccnc1)Cc1ccccc1Cl,n,n,n,6,n,n
CCNC(=S)N1CCn2cccc2C1c1ccc(F)cc1 (stereo not drawn),n,n,n,n,-8,n
Cc1cc(/C=C2/C(=N)N3C(=NC2=O)SN=C3S(C)(=O)=O)c(C)n1-c1ccccc1F,n,n,n,n,n,n
COc1ccccc1NC(=O)C(C)OC(=O)CCCOc1ccccc1 (stereo not drawn),n,-4.8,n,n,n,n
O=C(c1cc2nc(-c3cccs3)cc(C(F)(F)Cl)n2n1)N1CCCc2ccccc21,n,n,n,n,-6.72,n
Cc1cccc(C(=O)NNC(=O)C(=O)NC(C)(C)C)c1,n,n,n,n,n,n
O=C(Nc1ccccc1)OCCNC1CCCCC1,x,x,x,x,x,n
CC(Oc1ccc(Cl)cc1)C(=O)Nc1sccc1C(N)=O (stereo not drawn),6.6,n,n,n,n,n
Cc1ccc(CNC(=O)c2ccc(Cn3nc(C)c(Cl)c3C)o2)cc1,n,-9,n,n,-6.96,n
CCOc1cc(/C=N/NC(=O)c2ccc(O)cc2)ccc1Oc1nc(Cl)ncc1F,n,n,n,n,-7.8,n
CC(C)c1nc(SCC(=O)Nc2ccc([N+](=O)[O-])cc2Br)n[nH]1,8.6,n,n,n,n,n
O=C(Cc1cccc2ccccc12)Nc1ccc(Br)cc1C(=O)O,n,n,n,10,n,n
C=CCC(=O)NC1CC(C)(C)Cc2c1cnn2-c1ccccc1C (stereo not drawn),n,n,n,n,n,n
C/C(=N\NC(=O)Cc1ccc(Cl)cc1)c1cccc(NC(=O)c2cccnc2)c1,n,n,n,n,n,n
C=C(C)COc1ccc(-c2ncnc(C(F)(F)F)c2-c2ccccc2)c(O)c1,n,n,n,n,n,n
COc1ccc(OCC(=O)Nc2cc(NC(=O)COc3ccc(OC)cc3)cc(C(=O)O)c2)cc1,n,n,n,n,n,n
Cc1cnc(NC(=O)CCCNC(=O)c2ccc(Cl)cc2)s1,x,x,x,x,x,n
O=C(CCc1ccccc1Cl)Nc1cc(S(=O)(=O)N2CCOCC2)ccc1N1CCCC1,x,x,x,x,x,n
SMILES,hERG rescue,Kir21 block,KCNQ1 act,KCNQ1 block,KCNK9 inh,KCNK3 block
CN(CC(=O)Nc1ccccc1Cl)CC(=O)Nc1c(F)cccc1F,5.2,n,n,n,n,n
S=C1N(c2ccccc2)C(c2ccccc2)N2CCCN12 (stereo not drawn),n,n,8,n,n,n
CCc1c(C)sc2nc(C(C)C)nc(SCC(=O)N3CCc4ccccc4C3)c12,n,n,n,9,n,x
COc1ccc(CCNCC(O)Cn2c3ccccc3c3ccccc32)cc1OC (stereo not drawn),n,-10,n,n,n,n
CC(C)CCN(C(=O)CNC(=O)c1cccs1)C(C(=O)NC1CCCCC1)c1cccnc1 (stereo not drawn),n,n,n,n,n,n
CCc1noc(C)c1C(=O)N1CCC(CCC(=O)Nc2cccc(C)c2)CC1,n,n,n,n,n,n
CC(C)Cc1ccc(C(C)C(N)=NCCc2ccccc2)cc1 (stereo not drawn),n,-7.52,n,9,n,n
C[C@H]1CN([C@@H](C)CO)C(=O)c2cccc(NC(=O)c3nc4ccccc4s3)c2O[C@H]1CN(C)C(=O)Nc1ccc(F)cc1,x,x,x,x,x,n
O=c1cc(Cl)c(-c2ccccc2)nn1Cc1ccc(Cl)cc1,n,n,n,n,n,n
Cc1sc(NC(=O)c2cc(-c3ccc(Cl)cc3)nc3ccccc23)c(C(N)=O)c1C,n,n,n,n,n,n
CCCc1nc(SCC(=O)N2CCc3ccccc3C2)c2ccccc2n1,n,-5.61,n,n,n,n
COC(=O)/C(=C/c1cn(C)c2ccccc12)[N+](=O)[O-],n,-5.3,n,n,n,x
CCN1C[C@@H]2[C@@H]3C(=O)N(Cc4ccccc4)C(=O)[C@@H]3[C@](CC)(C1=O)N2C(=O)c1ccc(F)cc1,x,x,x,x,x,n
CCCN(CCC)C1=N/C(=C\c2ccco2)C(=O)N1c1ccccc1,n,n,n,n,-7.7,n
CCCCCn1nc(C(=O)N2CCc3ccccc32)c2ccccc2c1=O,x,x,x,x,x,-10.2
O=C(COC(=O)c1ncc(Cl)c(Cl)c1Cl)NCCc1ccccc1,n,n,n,n,n,n
O=C(NCC(c1ccco1)N1CCc2ccccc2C1)c1ccc(Cl)cc1 (stereo not drawn),n,n,n,n,n,n
CCCN1CC=C2C(C#N)=C(N)C(C#N)(C#N)C(c3cccc(OC)c3OC)C2C1 (stereo not drawn),n,n,n,8,n,n
COc1ccc(NC(=O)c2cn(-c3ccccc3)nc2-c2cc3ccccc3o2)cc1,n,n,n,7,n,n
O=C1CSC(c2ccc(Cl)cc2)N1C1CCCCC1 (stereo not drawn),n,-6.1,n,n,n,n
O=[N+]([O-])c1ccc(N/N=C2\CC3CC=CC23)c([N+](=O)[O-])c1 (stereo not drawn),n,n,n,9,n,n
CC(=O)OCC(=O)C1CCC2C3CC=C4CC(O)CCC4(C)C3CCC12C (stereo not drawn),x,x,x,x,x,n
CCN(CC(=O)Nc1cccc(OC)c1)C(=O)c1cnc(Cl)c(Cl)c1,n,n,n,n,n,n
CCOC(=O)c1c(CSc2ccccc2)n(C)c2cc(Br)c(OC)c(O)c12,n,n,n,6,n,n
COc1cc(OC)c(NS(=O)(=O)c2cc(Br)cnc2N)cc1Cl,n,-5.8,n,n,n,n
COc1ccc(C(=O)/C(C#N)=N/Nc2ccc([N+](=O)[O-])cc2)cc1,n,n,n,6,n,n
CCOC(=O)CCCCCN(Cc1ccccc1)S(=O)(=O)c1ccc([N+](=O)[O-])cc1,n,n,n,7,n,n
